# PPC-1+TRAIL kill: PPC-1 cancer cell killing with TRAIL present; 220,000 compounds, 0.41% hits; cell killing (% activity), % at 4 µM or 5 µM; PPC-1 cells + TRAIL, ATPLite viability luminescence;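 active means cell killing above 50% in the first pass at 4 µM, then a duplicate retest at 5 µM averaging 50% or more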;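 further: plate controls were cells with TRAIL plus DMSO for no effect and medium-only wells lacking cells for full effect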
# Hep lipid drop: hepatic lipid droplet formation modulation; inhibition, % at 6.5 µM; AID 1656; AML12 mouse hepatocytes, oleate lipid droplets, BODIPY imaging; 240,000 compounds, 0.4% hits;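 active means lipid droplet intensity inhibited by at least 50%, with more than 500 cells counted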
#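 material = mouse AML12 hepatocyte cell line, fixed after treatment | also added = 100 µM oleic acid challenge | doses = compound at 6.5 µM only | schedule = overnight exposure | technique = Image-based BODIPY and DAPI two-channel analysis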
# Platelet DG rel: platelet dense granule release activity. human platelet-rich plasma, SFLLRN dense granule ATP release, luminescence. inhibition, %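 (compounds screened at 7.5 µM in platelet-rich plasma)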. 300,000 compounds, 0.22% hits. AID 1663;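 active means mean replicate score, as percent of positive control, at or above 50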
# TAG inh: triacylglycerol accumulation inhibition; H9c2 cells, Nile Red lipid (TAG) fluorescence; cells loaded with 200 µM oleic acid; inhibition, % at 12.5 µM; 230,000 compounds, 0.66% hits;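 active means pattern-corrected inhibition of lipid staining of at least 50% with the nuclear-stain viability signal not falling by more than 50%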;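 further: 0% = DMSO wells and 100% = triacsin C control wells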
# STAT1 blocker: reduces IFN-gamma driven STAT1 reporter signal; NIH 3T3 STAT1-luciferase reporter, luminescence; inhibition, % at 5.5 µM; 200,000 compounds, 0.35% hits; AID 920;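 active means inhibition above a set limit, the mean inhibition across all tested compounds plus 3 SD, cut at about 34% in these data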;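 further: 0% = IFN-gamma with DMSO and 100% = IFN-gamma with 300 µM nifuroxazide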
# STAT3 blocker: inhibitors of IL-6 induced STAT3 signaling; U3A cells, IL-6 STAT3-luciferase reporter, luminescence; host cell line lacks STAT1; inhibition, % at 5.5 µM; 190,000 compounds, 0.89% hits; AID 862;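 active means inhibition above the mean inhibition across all screened compounds plus 3 SD, cut at about 44% in these data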;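 further: 0% = DMSO only wells and 100% = 100 µM nifuroxazide control wells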
# PPC1 cytotox: PPC-1 cell cytotoxicity; shares compounds with PPC-1+TRAIL kill; PPC-1 viability, ATPlite luminescence, overnight; cytotoxicity, % at 5 µM; 1,200 compounds, 50% hits; AID 1447;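 active means reconfirmed compounds whose average cytotoxicity reaches 50% or more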;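 further: 0% = DMSO-treated cells and 100% = wells holding medium but no cells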
# The depositor's hits bear a star; · = not tested or not shown. The list is not random: actives were taken first. Their share in the collection is about 1.5%.
SMILES,PPC-1+TRAIL kill,Hep lipid drop,Platelet DG rel,TAG inh,STAT1 blocker,STAT3 blocker,PPC1 cytotox
Nc1c(Cl)cc(C(=O)NC2CC2)cc1Cl,·,·,·,-3.6,·,·,·
CC1CCN(C(=O)COC(=O)c2cccc(S(=O)(=O)N3CCOCC3)c2)CC1,·,·,·,-1.6,·,·,·
O=C(Nc1nc2ccccc2[nH]1)c1ccccc1F,77.2*,·,86.8*,·,77.7*,100.7*,79.3*
COc1ccc(C(CCN2CCCC(C)C2)c2c(OC)cc(OC)c3c(-c4ccccc4)cc(=O)oc23)cc1 (stereo unspecified),3.7,0.5,4.9,102.9,·,·,·
O=C(Nc1nc2ccccc2[nH]1)c1cc2ccccc2o1,67.5*,5.2,2.9,-2.4,-21.7,25.8,68.7*
CC(C)NC(=O)C1(C)CCN1C(=O)c1ccccc1 (stereo unspecified),·,·,·,1.2,·,·,·
COc1ccc(Br)c(C(=O)Nc2nc3ccccc3[nH]2)c1,·,7.1,-2.9,·,·,·,·
Cc1cc(C)c(C)c(S(=O)(=O)Nc2cccc(S(=O)(=O)Nc3ccccc3C(=O)O)c2)c1C,·,·,·,-2.4,·,·,·
CN1CCN(CC(O)COc2ccc(OCC(O)CN3CCN(C)CC3)cc2)CC1 (stereo unspecified),-12.0,-10.5,-0.7,11.6,3.5,0.3,·
O=C(O)c1ccc(NC(=S)NC(=O)c2ccc(-c3ccccc3)cc2)cc1,7.8,4.1,-2.3,0.3,-5.3,6.2,·
C[C@H](NC(=O)C1CCN(S(=O)(=O)c2ccccc2)CC1)C(=O)NC1CC1,·,·,·,14.2,·,·,·
CCn1c2ccccc2c2cc(NC(=O)N3CCOCC3)ccc21,10.4,13.6,-0.4,·,-27.6,-9.6,3.6
CCOc1ccc(-c2nc(C)c(C(C)=O)n2O)cc1,31.4,4.6,6.9,·,-7.5,-21.0,39.4
c1ccc(-c2nc(-c3ccccn3)no2)cc1,71.8*,3.4,-9.6,·,62.2*,98.3*,66.0*
CCN(CC)S(=O)(=O)c1ccc(SCC(=O)c2c(N)n(C3CC3)c(=O)[nH]c2=O)nc1,·,·,·,1.2,·,·,·
COc1ccc(/C=C/C(=O)O)cc1O,·,·,0.1,·,·,·,·
C=C(CN(C)C)C(=O)c1ccc(OC2OC(COC(C)=O)C(OC(C)=O)C(OC(C)=O)C2OC(C)=O)cc1 (stereo unspecified),·,·,·,110.2,·,·,·
c1ccc(-c2cn3nc(-c4ccccc4)sc3n2)cc1,·,·,33.7,1.1,·,·,·
C#CCOCCOCCOCCNc1nc(N2CCN(C(=O)[C@H]([C@@H](C)CC)n3cc([C@@H](N)Cc4ccc(O)cc4)nn3)CC2)nc(N2CCN(C(=O)[C@H]([C@@H](C)CC)n3cc([C@@H](N)CC(C)C)nn3)CC2)n1,-1.8,-1.2,2.5,11.2,2.5,·,·
CNC(=O)Nc1ccc(C2SCCS2)cc1,2.3,-0.5,3.6,6.3,·,·,·
O=C(N/N=C/c1ccc(Cl)c([N+](=O)[O-])c1)c1cc(-c2ccc3c4c(cccc24)CC3)n[nH]1,42.5,24.1,52.2*,23.3,·,·,32.9
COc1ccc(OC)c(NC(=O)c2ccccc2SC)c1,-0.5,-0.8,-1.8,·,-5.0,23.5,·
O=c1cc(CO)[nH]nc1CO,·,·,·,-3.2,·,·,·
O=C(N/N=C/c1cccc2cccnc12)c1ccccc1O,33.2,-9.5,-2.1,65.1*,·,·,19.3
COc1ccc(NC(=O)C2CCCN(S(=O)(=O)c3cccc4nonc34)C2)cc1OC (stereo unspecified),21.0,17.5,4.8,-4.5,0.6,3.1,·
SMILES,PPC-1+TRAIL kill,Hep lipid drop,Platelet DG rel,TAG inh,STAT1 blocker,STAT3 blocker,PPC1 cytotox
CCC(=O)Nc1c(-c2ccc(C)cc2)c(=O)c2ccccc2n1C,·,-2.9,-5.5,·,·,·,·
OC(c1ccccc1)(c1nc(-c2ccc(Cl)cc2)cs1)C(F)(F)F (stereo unspecified),·,·,·,-20.3,·,·,·
O=c1/c(=C/c2ccc(O)cc2)sc2n1CCCN=2,0.1,·,·,7.2,-44.0,-14.7,·
Cc1cc(=O)[nH]c(N=N/C(=N/Nc2ccccc2C)c2ccccc2)n1,42.5,-15.4,1.0,11.4,3.2,24.5,35.5
CCCC#Cc1ccc2c(c1)O[C@H](CN(C)C(=O)CC1CC1)[C@H](C)CN([C@@H](C)CO)S2(=O)=O,·,·,·,25.1,·,·,·
COc1cc(C2C(C#N)=C(N)Oc3cc(O)ccc32)cc(OC)c1OC (stereo unspecified),29.9,·,4.9,·,9.9,-9.9,·
Cc1cc(=O)[nH]c(NNC(=O)c2ccc(Cl)cc2)n1,·,·,·,4.9,·,·,·
O=C(O)c1cc(Cl)ccc1NC(=O)C1CCCO1 (stereo unspecified),13.9,5.8,-1.6,·,8.0,4.8,-10.0
CCCc1cc(N2CCN(c3ccccn3)CC2)n2nc(C)c(-c3ccccc3)c2n1,15.4,·,-3.3,47.8,-2.1,9.0,·
Cc1ccc(-c2nc(-c3ccccn3)no2)cc1Cl,88.5*,·,25.6,-13.9,78.6*,99.3*,87.7*
O=C(CSc1nnc(-c2csc3c2CCCC3)o1)Nc1ccccc1,58.4*,·,-1.1,14.7,-41.9,4.2,56.5*
CN1CCN(c2ccc(-c3ccc4ccccc4n3)cc2)CC1,82.0*,-8.8,79.3*,-1.5,95.3*,112.1*,76.8*
COCCN1C[C@@H](CO)O[C@@H](n2cnc3c(NC4CCCC4)ncnc32)C1,·,·,·,-0.2,·,·,·
O=C(Nc1nc2ccc(F)cc2s1)c1ccccn1,60.0*,-46.3,28.5,·,69.7*,95.5*,62.3*
O=S(=O)(c1ccccc1)N1CC2CC(Br)C(Br)CC21 (stereo unspecified),·,·,·,0.5,·,·,·
CCOC(=O)C1=C(CSc2nc(-c3ccncc3)ccc2C#N)OC(N)=C(C#N)C1c1cccnc1 (stereo unspecified),9.1,·,·,11.1,9.7,15.2,·
O=C(O)Cn1ccc2cc(S(=O)(=O)N3CCCCC3)ccc21,·,·,·,7.7,·,·,·
COc1ccc2c(c1)Cc1c-2cc(Br)c(N)c1Br,·,·,·,0.7,·,·,·
Cc1ccc(C(=O)Nc2ccc3c(c2)nc2n3CCSC2)cc1,44.6,·,2.5,·,-52.6,20.5,·
COc1ccc(NC(=O)c2cc(C3CCCCN3S(=O)(=O)c3cccs3)on2)c(C)c1 (stereo unspecified),·,·,·,20.9,·,·,·
O=[N+]([O-])c1cccnc1Nc1ccc(Cl)cc1,·,·,·,5.9,·,·,·
CCCCCCCCCn1ccc(=N)cc1,-5.2,-5.4,5.3,20.6,·,·,-9.1
c1ccc2c(c1)CCN(c1nc3cc4c(cc3s1)OCCO4)C2,84.4*,·,3.2,5.3,36.7*,87.8*,84.4*
CCOc1ncccc1C(=O)OC(C)C(=O)Nc1ccc(N2CCOCC2)cc1 (stereo unspecified),·,·,·,31.3,·,·,·
O=C(NCC1CC1)c1ccc2c3n(nc2c1)-c1ccccc1CO3,79.7*,·,25.6,-10.4,·,·,75.7*
c1ccc(-c2nc3cc4ccccc4cc3[nH]2)nc1,89.1*,30.6,47.8,-11.1,43.5*,86.3*,90.0*
C[C@@H](NS(=O)(=O)c1cc(Cl)ccc1F)[C@H](O)c1ccccc1,·,·,·,-3.3,·,·,·

# High-throughput results deposited in PubChem by several laboratories.
